Source: ChEMBL document CHEMBL4257564, “Rational Design, Synthesis, and Pharmacological Characterization of Novel Ghrelin Receptor Inverse Agonists as Potential Treatment against Obesity-Related Metabolic Diseases” (J Med Chem, 2018)

Legend:
[1] = molecular target: T1, Growth hormone secretagogue receptor type 1 (Homo sapiens, UniProt Q92847); experiment: Antagonist activity at recombinant human GHSR1a expressed in HEK293 cells assessed as inhibition of ghrelin-induced intracellular calcium release incubated for 20 secs and measured after 2 mins by FLIPR assay; assay type: functional, cell-based
T1 sequence (Q92847 whole entry): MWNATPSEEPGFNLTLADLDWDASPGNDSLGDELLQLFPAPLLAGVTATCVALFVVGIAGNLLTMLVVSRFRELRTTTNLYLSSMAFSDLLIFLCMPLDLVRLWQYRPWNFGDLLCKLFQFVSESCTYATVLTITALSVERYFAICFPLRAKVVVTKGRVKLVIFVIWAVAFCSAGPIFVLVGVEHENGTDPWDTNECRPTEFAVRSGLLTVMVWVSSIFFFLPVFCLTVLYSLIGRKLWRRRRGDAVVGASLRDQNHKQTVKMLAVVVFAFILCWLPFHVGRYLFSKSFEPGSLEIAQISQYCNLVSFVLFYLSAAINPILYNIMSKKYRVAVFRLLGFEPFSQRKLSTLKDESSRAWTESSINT
Procedure, shortened: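 HEK293/GHSR1a cells were dye-loaded for 30-60 min. Compounds and 10 nM ghrelin were added at t = 20 s, with a 15 min compound preincubation described. Calcium response was read for 2 min. IC50 was taken from dose-response fits of the reduction in ghrelin response; mean of at least two independent runs done in triplicate.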

[2] = molecular target: T1, Growth hormone secretagogue receptor type 1; experiment: Inverse agonist at recombinant human GHSR1a expressed in HEK293 cells assessed as decrease in IP1 accumulation after 1 hr by IP1-d2-based HTRF assay; assay type: functional, cell-based
Procedure, shortened: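 HEK293 cells stably expressing human GHSR1a were seeded on Matrigel in complete DMEM for 18–22 h at 37 °C, 5% CO2. Compound in stimulation buffer was applied for 1 h at 37 °C. IP1-d2 and Tb-cryptate were then added for 1 h at room temperature, with HTRF read at 620/665 nm. Mean of at least two independent runs in triplicate.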

[3] = molecular target: T1, Growth hormone secretagogue receptor type 1; experiment: Agonist activity at recombinant human GHSR1a expressed in HEK293 cells assessed as induction of intracellular calcium release after 15 mins by FLIPR assay; assay type: functional, cell-based; details: read-out: EC50
Procedure, shortened: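 HEK293 cells stably expressing human GHSR1a, seeded 24 h before the run, then loaded with calcium dye for 30-60 min at room temperature or 37 °C. DMSO-dissolved compounds were added and intracellular calcium release was monitored by FLIPR fluorescence.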

[4] = Clearance in mouse liver microsomes at 0.625 uM preincubated for 5 mins followed by NADPH addition and measured after 60 mins by LC-MS/MS analysis; assay type: ADME, microsome; details: read-out: CLH
Procedure, shortened: (§1)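 Liver microsomes (0.625 mg/mL protein) in 50 mM potassium phosphate pH 7.4 with 0.625 µM test item, prewarmed 5 min at 37 °C. Reaction started with NADPH (5 mM solution). Samples taken at 0, 5, 15, 30 and 60 min into cold MeCN with internal standard, analysed by LC-MS/MS. Intrinsic clearance derived by the half-life approach.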

[5] = Clearance in dog liver microsomes at 0.625 uM preincubated for 5 mins followed by NADPH addition and measured after 60 mins by LC-MS/MS analysis; assay type: ADME, Canis lupus familiaris, microsome; details: read-out: CLH; procedure, shortened: as §1
[6] = Clearance in rat liver microsomes at 0.625 uM preincubated for 5 mins followed by NADPH addition and measured after 60 mins by LC-MS/MS analysis; assay type: ADME, microsome; details: read-out: CLH; procedure, shortened: as §1
[7] = Clearance in human liver microsomes at 0.625 uM preincubated for 5 mins followed by NADPH addition and measured after 60 mins by LC-MS/MS analysis; assay type: ADME, microsome; details: read-out: CLH; procedure, shortened: as §1

## Cc1cc(-c2ccc3c(c2)CCC3N2CCC(N(C)C(=O)N[C@@H](C)c3ccc(C#CC4CC4)c(Cl)c3Cl)C(C)(C)C2)ncn1 (some centres not stated)
[1]
  IC50: 530 nM
[2]; read-out: EC50
  EC50: 363 nM

## Cc1ccc2c(c1)CCC2N1CCC(N(C)C(=O)N[C@@H](C)c2ccc(C#C[Si](C)(C)C)c(Cl)c2Cl)CC1 (some centres not stated)
[1]
  IC50: 2000 nM
[2]; hek293
  EC50: Not Active

## Cc1cc(-c2ccc3c(c2)CCC3N2CCC(N(C)C(=O)N[C@H](c3ccc(-c4cnccn4)c(Cl)c3Cl)C(F)(F)F)CC2)ncn1 (some centres not stated)
[1]
  IC50: 8080 nM
[2]; read-out: EC50
  EC50: 2160 nM

## Cc1cc(-c2ccc3c(c2)CCC3N2CCC(N(C)C(=O)N[C@@H](CC3CC3)c3ccc(-c4cnccn4)c(Cl)c3Cl)CC2)ncn1 (some centres not stated)
[1]
  IC50: 4540 nM
[2]; read-out: EC50
  EC50: 484 nM

## Cc1cc(-c2ccc3c(c2)CC[C@H]3N2CC3(CCN(C(=O)N[C@@H](C)c4ccc(-c5cnccn5)c(Cl)c4Cl)CC3)C2)ncn1
[1]
  IC50: 1210 nM
[2]; read-out: EC50
  EC50: 483 nM
[3]
  EC50: > 30000 nM

## Cc1cc(-c2ccc3c(c2)CCC3N2CCC(N(C)C(=O)NC(C)c3cccc(Cl)c3Cl)CC2)ncn1 (configuration not stated)
[1]
  IC50: 2330 nM
[2]; hek293
  EC50: Not Active
[3]
  EC50: > 30000 nM

## Cc1cc(-c2ccc3c(c2)CCC3N2CCC(N(C)C(=O)NCc3ccc(C#CC4CC4)c(Cl)c3Cl)CC2)ncn1 (configuration not stated)
[1]
  IC50: 1130 nM
[2]; hek293
  EC50: Not Active

## Cc1cn2cc(CNC(=O)N(C)C3CCN(C)CC3)nc2s1
[1]
  IC50: > 30000 nM
[2]; hek293
  EC50: Not Active
[3]
  EC50: > 30000 nM

## Cc1cc(-c2ccc3c(c2)CCC3N2CCC(N(C)C(=O)N[C@@H](C)c3ccc(C#CC4CC4)c(Cl)c3Cl)CC2)ncn1 (some centres not stated)
[4]
  microsomal CLint at 0.625 µM: 42.6 µL/min/mg
[1]
  IC50: 80 nM
[5]
  microsomal CLint at 0.625 µM: 62.3 µL/min/mg
[2]; read-out: EC50
  EC50: 51 nM
[6]
  microsomal CLint at 0.625 µM: 19.2 µL/min/mg
[7]
  microsomal CLint at 0.625 µM: 53.9 µL/min/mg

## Cc1cc(-c2ccc3c(c2)CCC3N2CCC(N(C)C(=O)NCc3cccc(Cl)c3Cl)CC2)ncn1 (configuration not stated)
[1]
  IC50: 2700 nM
[2]; hek293
  EC50: Not Active

## Cc1cc(-c2ccc3c(c2)CCC3N2CCC(N(C)C(=O)N[C@@H](C)c3ccc(N)c(Cl)c3Cl)CC2)ncn1 (some centres not stated)
[1]
  IC50: 571 nM
[2]; read-out: EC50
  EC50: 121 nM

## Cc1cc(-c2ccc3c(c2)CCC3N2CCC(N(C)C(=O)N[C@@H](C)c3ccc(-c4cnccn4)c(Cl)c3Cl)CC2)ncn1 (some centres not stated)
[1]
  IC50: 369 nM
[2]; read-out: EC50
  EC50: 194 nM
[3]
  EC50: > 30000 nM

## Cc1cc(-c2ccc3c(c2)CCC3N2CCC(N(C)C(=O)N[C@@H](C)c3ccc(C4CC4)c(Cl)c3Cl)CC2)ncn1 (some centres not stated)
[1]
  IC50: 2870 nM
[2]; read-out: EC50
  EC50: 298 nM

## COc1ccc([C@H](C)NC(=O)N(C)C2CCN(C3CCc4cc(O)ccc43)CC2)c(Cl)c1Cl (some centres not stated)
[4]
  microsomal CLint at 0.625 µM: 117 µL/min/mg
[1]
  IC50: 1300 nM
[2]; hek293
  EC50: Not Active
[7]
  microsomal CLint at 0.625 µM: 87.1 µL/min/mg

## Cc1ccc2c(c1)CCC2N1CCC(N(C)C(=O)N[C@@H](C)c2ccc(O)c(Cl)c2Cl)CC1 (some centres not stated)
[1]
  IC50: 1170 nM
[2]; read-out: EC50
  EC50: 189 nM

## COc1ccc([C@H](C)NC(=O)N(C)C2CCN(C3CCc4cc(-c5cc(C)ncn5)ccc43)CC2)c(Cl)c1Cl (some centres not stated)
[4]
  microsomal CLint at 0.625 µM: 122 µL/min/mg
[1]
  IC50: 171 nM
[5]
  microsomal CLint at 0.625 µM: 241 µL/min/mg
[2]; read-out: EC50
  EC50: 67 nM
[6]
  microsomal CLint at 0.625 µM: 69.5 µL/min/mg
[7]
  microsomal CLint at 0.625 µM: 94.2 µL/min/mg

## C[C@H](NC(=O)N(C)C1CCN(C2CCc3ccccc32)CC1)c1ccc(C#CC2CC2)c(Cl)c1Cl (some centres not stated)
[1]
  IC50: 919 nM
[2]; hek293
  EC50: Not Active

## COc1ccc([C@H](C)NC(=O)N(C)C2CCN(C3CCc4cc(Cl)ccc43)CC2)c(Cl)c1Cl (some centres not stated)
[4]
  microsomal CLint at 0.625 µM: 388 µL/min/mg
[1]
  IC50: 315 nM
[2]; read-out: EC50
  EC50: 40.7 nM
[6]
  microsomal CLint at 0.625 µM: 271 µL/min/mg
[7]
  microsomal CLint at 0.625 µM: 241 µL/min/mg

## C#Cc1ccc([C@H](C)NC(=O)N(C)C2CCN(C3CCc4cc(-c5cc(C)ncn5)ccc43)CC2)c(Cl)c1Cl (some centres not stated)
[4]
  microsomal CLint at 0.625 µM: 157 µL/min/mg
[1]
  IC50: 156 nM
[5]
  microsomal CLint at 0.625 µM: 137 µL/min/mg
[2]; read-out: EC50
  EC50: 10.6 nM
[6]
  microsomal CLint at 0.625 µM: 65.6 µL/min/mg
[7]
  microsomal CLint at 0.625 µM: 165 µL/min/mg

## CC[C@H](NC(=O)N(C)C1CCN(C2CCc3cc(-c4cc(C)ncn4)ccc32)CC1)c1ccc(C#CC2CC2)c(Cl)c1Cl (some centres not stated)
[1]
  IC50: 192 nM
[2]; read-out: EC50
  EC50: 306 nM

## Cc1cc(-c2ccc3c(c2)CC[C@H]3N2CC3(CCN(C(=O)N[C@@H](C)c4cccc(Cl)c4Cl)CC3)C2)ncn1
[1]
  IC50: 4010 nM
[2]; hek293
  EC50: Not Active
[3]
  EC50: > 30000 nM

## Cc1cc(-c2ccc3c(c2)CC[C@@H]3N2CCC(N(C)C(=O)N[C@@H](C)c3ccc(C#CC4CC4)c(Cl)c3Cl)CC2)ncn1
[1]
  IC50: 1280 nM
[2]; read-out: EC50
  EC50: 1280 nM

## CCN(C(=O)N[C@@H](C)c1ccc(C#CC2CC2)c(Cl)c1Cl)C1CCN(C2CCc3cc(-c4cc(C)ncn4)ccc32)CC1 (some centres not stated)
[1]
  IC50: 2920 nM
[2]; read-out: EC50
  EC50: 937 nM

## COc1ccc([C@H](C)NC(=O)N(C)C2CCN(C3CCc4cc(N)ccc43)CC2)c(Cl)c1Cl (some centres not stated)
[4]
  microsomal CLint at 0.625 µM: 70.4 µL/min/mg
[1]
  IC50: 1510 nM
[2]; hek293
  EC50: Not Active
[7]
  microsomal CLint at 0.625 µM: 47.1 µL/min/mg

## Cc1ccc2c(c1)CCC2N1CCC(N(C)C(=O)N[C@@H](C)c2ccc(C3CC3)c(Cl)c2Cl)CC1 (some centres not stated)
[1]
  IC50: 2370 nM
[2]; hek293
  EC50: Not Active

## Cc1cn2cc(C(C)NC(=O)N(C)C3CCN(C)CC3)nc2s1 (configuration not stated)
[1]
  IC50: > 30000 nM
[2]; hek293
  EC50: Not Active
[3]
  EC50: > 30000 nM

## COc1ccc([C@H](CC2CC2)NC(=O)N(C)C2CCN(C3CCc4cc(-c5cc(C)ncn5)ccc43)CC2)c(Cl)c1Cl (some centres not stated)
[1]
  IC50: 1800 nM
[2]; read-out: EC50
  EC50: 439 nM

## C[C@H](NC(=O)N(C)C1CCN(C2CCc3cc(-c4cncnc4)ccc32)CC1)c1ccc(C#CC2CC2)c(Cl)c1Cl (some centres not stated)
[1]
  IC50: 85.9 nM
[2]; read-out: EC50
  EC50: 84.8 nM

## C#Cc1ccc([C@H](C)NC(=O)N(C)C2CCN(C3CCc4cc(C)ccc43)CC2)c(Cl)c1Cl (some centres not stated)
[1]
  IC50: 106 nM
[2]; hek293
  EC50: Not Active

## Cc1cc(-c2ccc3c(c2)CCC3N2CCC(N(C)C(=O)N[C@@H](C)c3ccc(C(=O)O)c(Cl)c3Cl)CC2)ncn1 (some centres not stated)
[1]
  IC50: > 30000 nM
[2]; hek293
  EC50: Not Active

## COc1ccc2c(c1)CCC2N1CCC(N(C)C(=O)N[C@@H](C)c2ccc(OC)c(Cl)c2Cl)CC1 (some centres not stated)
[1]
  IC50: 120 nM
[2]; read-out: EC50
  EC50: 85.7 nM

## Cc1cc(-c2ccc3c(c2)CCC3N2CCC(N(C)C(=O)N[C@@H](C)c3ccc(C#CC4CC4)c(Cl)c3Cl)C2)ncn1 (some centres not stated)
[1]
  IC50: 148 nM
[2]; hek293
  EC50: Not Active

## COc1ccc([C@H](C)NC(=O)N(C)C2CCN(C3CCc4cc(-n5nccn5)ccc43)CC2)c(Cl)c1Cl (some centres not stated)
[4]
  microsomal CLint at 0.625 µM: 244 µL/min/mg
[1]
  IC50: 240 nM
[2]; read-out: EC50
  EC50: 70 nM
[7]
  microsomal CLint at 0.625 µM: 79.8 µL/min/mg

## Cc1cc(-c2ccc3c(c2)CCC3N2CCC(N(C)C(=O)N[C@@H](CC3CC3)c3cccc(Cl)c3Cl)CC2)ncn1 (some centres not stated)
[1]
  IC50: 5400 nM
[2]; read-out: EC50
  EC50: 970 nM

## COc1ccc([C@H](C)NC(=O)N(C)C2CCN(C3CCc4cc(C)ccc43)CC2)c(Cl)c1Cl (some centres not stated)
[4]
  microsomal CLint at 0.625 µM: 217 µL/min/mg
[1]
  IC50: 329 nM
[5]
  microsomal CLint at 0.625 µM: 168 µL/min/mg
[2]; read-out: EC50
  EC50: 73 nM
[6]
  microsomal CLint at 0.625 µM: 143 µL/min/mg
[7]
  microsomal CLint at 0.625 µM: 80.3 µL/min/mg

## COC(=O)c1ccc([C@H](C)NC(=O)N(C)C2CCN(C3CCc4cc(-c5cc(C)ncn5)ccc43)CC2)c(Cl)c1Cl (some centres not stated)
[1]
  IC50: 303 nM
[2]; read-out: EC50
  EC50: 96 nM

## C[C@H](NC(=O)N(C)C1CCN(C2CCc3cc(-c4ncccn4)ccc32)CC1)c1ccc(C#CC2CC2)c(Cl)c1Cl (some centres not stated)
[1]
  IC50: 798 nM
[2]; read-out: EC50
  EC50: 634 nM

## Cc1ccc2c(c1)CCC2N1CCC(N(C)C(=O)N[C@@H](C)c2ccc(C#CC3CC3)c(Cl)c2Cl)CC1 (some centres not stated)
[1]
  IC50: 282 nM
[2]; read-out: EC50
  EC50: 117 nM
